We go through 14 compounds from PubChem BioAssay.

Calls of active or inactive are those of the source.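 How the source made its calls, unless noted: active means viability at or under a set limit in both replicates, limit being median viability minus 3 SD (cut at about 48% in these data, passing the limit was not always enough); inconclusive means at or under the limit in just one replicate; inactive means at or above the limit in both replicates.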

As a reminder, the viability is a read-out of living cells in per cent, often relative to untreated cells. What is called inhibition is the relative decrease from the control value, in per cent.

Experiment [1] in a line: reducers of endogenous Her2 protein level, primary screen, SKBR3 breast tumor cells, AlphaScreen, ATP viability (AID 461;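 active means Her2 level under about 52% in both replicate screens, with viability over 70% of control, limit read from the data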;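 on Her2 level: lower value means less Her2 protein in the cells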;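 on viability: percent of carrier control wells set as 100% viability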). To be noted: 18-24 h, measured here: SKBR3 viability, ATP luminescence, at 10 µM. In general terms: In Alpha technology, singlet oxygen from a donor bead excites a nearby acceptor bead.
Experiment [2] concerns the target Receptor tyrosine-protein kinase erbB-2 (Homo sapiens) (UniProt P04626). Described as above. To be noted: 18-24 h, at 10 µM, stronger effect = lower value.
A short description of experiment [3]: SK-BR-3 cell growth inhibitors, pilot screen, 24 h, human (AID 572;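 active means viability at or below 10% of carrier control in both of two separate runs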;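 further: compound exposure lasted between 18 and 24 h rather than exactly 24 h; 100% = carrier-treated control wells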). To be noted: SK-BR-3 viability, CellTiter-Glo luminescence, at 10 µM, stronger effect = lower value.
A short description of experiment [4]: HUVEC growth inhibition – cell-based, human, primary screen (AID 575;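 active means viability at or below 30% in both replicate assays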;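 further: 100% = median of untreated cell wells with 0.1% DMSO on each plate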). To be noted: HUVEC proliferation, CellTiter-Glo luminescence, 72 h; at 10 µM; stronger effect = lower value. An outline of the steps:
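System: primary human umbilical vein endothelial cells; Quantity: 1250 endothelial cells in each well; Buffer or medium: supplemented EBM, 2% fetal bovine serum; Doses: one dose, 10 µM final, 0.1% DMSO; Incubation: 72 h compound incubation; Technique: ATP-based CellTiter-Glo luminescent read; Evaluation: percent of median DMSO-control luminescence; Controls: vehicle and MePR control wells.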

Experiment [5] in a line: growth inhibitors of H69AR lung tumor, primary screen, human, duplicate replicates (AID 580).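 Further: 100% = mean luminescence of untreated wells and 0% = no signal.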 To be noted: H69AR lung tumor cells viability, ATP luminescence, 72 h; at 10 µM; stronger effect = lower value.
Experiment [6] can be described thus: reversal of MRP1-mediated doxorubicin resistance, pilot screen, H69AR cells, doxorubicin co-treatment (AID 601;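 active means viability loss from added drug above about 55%, and viability with drug at most 40%, in both replicates, limit read from the data, passing the limit was not always enough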). To be noted: CellTiter-Glo, 72 h, at 10 µM; for differential viability (reversal): stronger effect = higher value.
A short description of experiment [7]: 384-well plate pilot, post-Golgi transport modulator project, inhibition of yeast transport mutant growth (AID 636; in the data active means inhibition above about 31%). To be noted: absorbance 615 nm, about 18 h, stronger effect = higher value.
Experiment [8] is described as follows: growth suppression of yeast trafficking mutant, preliminary HTS, modulators of trafficking downstream of Golgi apparatus project, 1536-format plate, OD 615 nm (AID 637; in the data active means inhibition above about 30%). To be noted: yeast transport mutant growth, absorbance 615 nm, 18 h; stronger effect = higher value.
[9] abbreviates: H69AR cells + 2 uM doxorubicin, measured here: viability with 2 uM doxorubicin, stronger effect = lower value.
Where [10] appears, read: H69AR cells, compound alone cytotoxicity.

Chain of Receptor tyrosine-protein kinase erbB-2 (Homo sapiens) (P04626 whole entry, looked up): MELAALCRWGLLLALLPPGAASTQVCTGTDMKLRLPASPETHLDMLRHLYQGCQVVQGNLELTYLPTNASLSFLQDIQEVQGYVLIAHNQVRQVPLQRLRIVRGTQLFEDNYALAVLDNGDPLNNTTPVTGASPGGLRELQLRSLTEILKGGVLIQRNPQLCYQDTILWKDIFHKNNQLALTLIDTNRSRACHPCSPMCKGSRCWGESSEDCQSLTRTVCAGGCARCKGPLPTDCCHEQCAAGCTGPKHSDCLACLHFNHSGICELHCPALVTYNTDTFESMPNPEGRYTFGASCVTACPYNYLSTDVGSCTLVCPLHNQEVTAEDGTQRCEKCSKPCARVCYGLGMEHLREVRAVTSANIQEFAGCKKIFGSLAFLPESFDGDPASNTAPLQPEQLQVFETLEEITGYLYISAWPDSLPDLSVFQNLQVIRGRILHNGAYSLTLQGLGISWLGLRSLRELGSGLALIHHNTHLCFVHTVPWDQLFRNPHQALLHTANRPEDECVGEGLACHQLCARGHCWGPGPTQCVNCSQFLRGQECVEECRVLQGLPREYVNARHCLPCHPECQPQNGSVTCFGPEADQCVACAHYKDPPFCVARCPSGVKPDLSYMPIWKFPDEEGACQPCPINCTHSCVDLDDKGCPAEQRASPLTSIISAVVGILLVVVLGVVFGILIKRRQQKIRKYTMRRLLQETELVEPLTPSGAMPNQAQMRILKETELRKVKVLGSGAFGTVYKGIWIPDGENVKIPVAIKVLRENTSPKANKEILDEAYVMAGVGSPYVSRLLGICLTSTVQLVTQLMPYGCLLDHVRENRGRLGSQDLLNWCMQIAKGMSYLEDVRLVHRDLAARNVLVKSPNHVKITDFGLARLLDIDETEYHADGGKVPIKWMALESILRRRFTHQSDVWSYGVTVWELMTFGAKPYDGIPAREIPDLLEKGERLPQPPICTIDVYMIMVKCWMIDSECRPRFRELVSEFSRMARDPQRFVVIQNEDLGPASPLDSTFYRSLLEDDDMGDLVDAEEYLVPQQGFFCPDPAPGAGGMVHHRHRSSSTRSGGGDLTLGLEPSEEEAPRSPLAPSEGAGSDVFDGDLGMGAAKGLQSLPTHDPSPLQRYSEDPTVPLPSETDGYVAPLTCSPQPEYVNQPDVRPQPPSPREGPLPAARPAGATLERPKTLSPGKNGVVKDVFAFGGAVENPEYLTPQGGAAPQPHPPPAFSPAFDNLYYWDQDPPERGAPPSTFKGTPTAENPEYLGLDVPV

Consider `CCc1nnc2sc(-c3cc(-c4ccccc4)nc4ccccc34)nn12`, for which the viability was 71% in experiment [1]; 71% (inactive) in experiment [3]; 75.5% (inactive) in experiment [4]; 86.9% (inactive) in experiment [5]; 87.1% in experiment [6] (setting [9]); 86.9% in experiment [6] (setting [10]). The Her2 level in experiment [2] is 65% (inactive). For the same compound, in experiment [6] (H69AR cells + 2 uM doxorubicin), the differential viability (reversal) was -0.185% (inactive). Further, the results for the inhibition in experiment [7] and in experiment [8] were -1.82% (inactive) and 1% (inactive), respectively.

For the compound `NC1=NC(c2ccc(Br)cc2)n2c(nc3ccccc32)N1` (stereo not given), the viability in experiment [1] was 90%; in experiment [3], 90% (inactive); in experiment [4] it was 75.5% (inactive); in experiment [5], 81.4% (inactive); in experiment [6] (setting [9]), 76.6%; in experiment [6] (setting [10]) it was 81.4%. Also, in experiment [2], the Her2 level was 82% (inactive). Further, the differential viability (reversal) in experiment [6] (H69AR cells + 2 uM doxorubicin) was 4.81% (inactive). Further, the inhibition in experiment [7] is -5.13% (inactive); in experiment [8], -6% (inactive).

In the case of `CCOC(=O)Cn1nc(-c2ccc(C)cc2)ccc1=O`, the viability in experiment [1] is 99%; in experiment [3], 99% (inactive); in experiment [4] it was 94.1% (inactive); in experiment [5], 100% (inactive); in experiment [6] (setting [9]), 84.6%; in experiment [6] (setting [10]), 100%. Moreover, the Her2 level in experiment [2] was 115% (inactive). For the same compound, the differential viability (reversal) in experiment [6] (H69AR cells + 2 uM doxorubicin) is 15.4% (inactive). The results for the inhibition in experiment [7] and in experiment [8] were -5.32% (inactive) and 7.21% (inactive), respectively.

Consider `O=C(c1ccc(COc2c(F)c(F)c(F)c(F)c2F)o1)N1CCOCC1`, for which the viability in experiment [1] was 111%; in experiment [3] it was 111% (inactive); in experiment [4], 100% (inactive); in experiment [5] it was 88% (inactive); in experiment [6] (setting [9]), 80.3%; in experiment [6] (setting [10]), 88%. For the same compound, the Her2 level in experiment [2] is 98.5% (inactive). Further, in experiment [6] (H69AR cells + 2 uM doxorubicin), the differential viability (reversal) was 7.68% (inactive). The figures for the inhibition in experiment [7] and in experiment [8] were -5.81% (inactive) and 6.98% (inactive), respectively.

`CCOC(=O)c1[nH]nc(-c2c(O)cc(C)cc2O)c1-c1csc(C)n1`: the viability is 94% in experiment [1]; 94% (inactive) in experiment [3]; 106% (inactive) in experiment [4]; 96.5% (inactive) in experiment [5]; 89.8% in experiment [6] (setting [9]); 96.5% in experiment [6] (setting [10]). In addition, the Her2 level in experiment [2] is 106% (inactive). Also, the differential viability (reversal) in experiment [6] (H69AR cells + 2 uM doxorubicin) is 6.7% (inactive). The inhibition in experiment [7] was -6.71% (inactive); in experiment [8], -2.91% (inactive).

With `CC(C)(C)OC(=O)N1CC(O)CC1C(=O)OCC(=O)c1ccc(Cl)cc1` (stereo not given), the viability was 95% in experiment [1]; 95% (inactive) in experiment [3]; 109% (inactive) in experiment [4]; 84% (inactive) in experiment [5]; 90.3% in experiment [6] (setting [9]); 84% in experiment [6] (setting [10]). Further, in experiment [2], the Her2 level was 91% (inactive). The differential viability (reversal) in experiment [6] (H69AR cells + 2 uM doxorubicin) was -6.24% (inactive). The inhibition in experiment [7] is -5.68% (inactive); in experiment [8] it was 11.5% (inactive).

Regarding `COCCn1c(C)cc(C(=O)CSc2nc3ccccc3c(=O)[nH]2)c1C`, the viability in experiment [1] was 88.5%; in experiment [3] it was 88.5% (inactive); in experiment [4] it was 64.6% (inactive); in experiment [5], 80.9% (inactive); in experiment [6] (setting [9]) it was 88.9%; in experiment [6] (setting [10]), 80.9%. Further, the Her2 level in experiment [2] was 67% (inactive). In addition, the differential viability (reversal) in experiment [6] (H69AR cells + 2 uM doxorubicin) was -8.01% (inactive). For the same compound, the results for the inhibition in experiment [7] and in experiment [8] were -5.47% (inactive) and -3.61% (inactive), respectively.

For `O=C(O)CCNc1nc(-c2ccccc2)nc2ccccc12`, the viability is 87% in experiment [1]; 87% (inactive) in experiment [3]; 96.3% (inactive) in experiment [4]; 91.1% (inactive) in experiment [5]; 93.8% in experiment [6] (setting [9]); 91.1% in experiment [6] (setting [10]). Moreover, in experiment [2], the Her2 level is 102% (inactive). Further, the differential viability (reversal) in experiment [6] (H69AR cells + 2 uM doxorubicin) is -2.72% (inactive). Also, the inhibition in experiment [7] was -0.13% (inactive); in experiment [8], -1.11% (inactive).

Consider `Fc1cc(F)c(F)c(SCCc2ccncc2)c1F`, for which the viability in experiment [1] is 97%; in experiment [3], 97% (inactive); in experiment [4], 93.8% (inactive); in experiment [5], 85.3% (inactive); in experiment [6] (setting [9]) it was 80.3%; in experiment [6] (setting [10]), 85.3%. Further, the Her2 level in experiment [2] was 81.5% (inactive). Further, in experiment [6] (H69AR cells + 2 uM doxorubicin), the differential viability (reversal) was 5% (inactive). Besides, the inhibition in experiment [7] is 0.67% (inactive); in experiment [8] it was 1.45% (inactive).

Take `CCn1c(CC(=O)Nc2cccc(OC)c2)nnc1SCC(=O)Nc1nccs1`: the viability in experiment [1] was 98%; in experiment [3], 98% (inactive); in experiment [4] it was 94.5% (inactive); in experiment [5], 101% (inactive); in experiment [6] (setting [9]) it was 97%; in experiment [6] (setting [10]), 101%. In addition, the Her2 level in experiment [2] is 102% (inactive). In addition, in experiment [6] (H69AR cells + 2 uM doxorubicin), the differential viability (reversal) is 4.37% (inactive). The results for the inhibition in experiment [7] and in experiment [8] were -7.6% (inactive) and -2.26% (inactive), respectively.

As for `c1cnn(-c2cc(N3CCOCC3)ncn2)c1`, the viability in experiment [1] was 70%; in experiment [3], 70% (inactive); in experiment [4] it was 90.2% (inactive); in experiment [5], 93% (inactive); in experiment [6] (setting [9]), 85.5%; in experiment [6] (setting [10]), 93%. Further, in experiment [2], the Her2 level is 117% (inactive). Moreover, the differential viability (reversal) in experiment [6] (H69AR cells + 2 uM doxorubicin) is 7.52% (inactive). The inhibition in experiment [7] was 4.47% (inactive); in experiment [8], 21.6% (inactive).

With `O=C(O)C1C2C=CC(O2)C1C(=O)NCc1ccc(Cl)cc1` (stereo not given), the viability in experiment [1] is 107%; in experiment [3], 107% (inactive); in experiment [4], 105% (inactive); in experiment [5] it was 104% (inactive); in experiment [6] (setting [9]), 96.6%; in experiment [6] (setting [10]), 104%. In experiment [2], the Her2 level was 94.5% (inactive). Also, the differential viability (reversal) in experiment [6] (H69AR cells + 2 uM doxorubicin) is 7.33% (inactive). In addition, the figures for the inhibition in experiment [7] and in experiment [8] were -5.87% (inactive) and 2.58% (inactive), respectively.

Turning to `CCCn1c(N2CCN(CC(=O)Nc3ccc4c(c3)OCCO4)CC2)nc2ccccc21`, the viability is 88.5% in experiment [1]; 88.5% (inactive) in experiment [3]; 87.4% (inactive) in experiment [4]; 88.9% (inactive) in experiment [5]; 88.3% in experiment [6] (setting [9]); 88.9% in experiment [6] (setting [10]). For the same compound, the Her2 level in experiment [2] was 96% (inactive). Also, the differential viability (reversal) in experiment [6] (H69AR cells + 2 uM doxorubicin) is 0.63% (inactive). The inhibition in experiment [7] is -6.18% (inactive); in experiment [8] it was 4.59% (inactive).

For `Cc1cccc2c1N(CC(=O)OC(C)C)C(=O)C2=O`, the viability was 76.5% in experiment [1]; 76.5% (inactive) in experiment [3]; 95% (inactive) in experiment [4]; 75.2% (inactive) in experiment [5]; 78.5% in experiment [6] (setting [9]); 75.2% in experiment [6] (setting [10]). Also, the Her2 level in experiment [2] was 103% (inactive). Further, the differential viability (reversal) in experiment [6] (H69AR cells + 2 uM doxorubicin) was -3.31% (inactive). For the same compound, the inhibition in experiment [7] is 1.67% (inactive); in experiment [8], 6.67% (inactive).
